Data published in ChEMBL document CHEMBL3525979, “Combined contributions of impaired hepatic CYP2C11 and intestinal breast cancer resistance protein activities and expression to increased oral glibenclamide exposure in rats with streptozotocin-induced diabetes mellitus” (Drug Metab Dispos, 2012).

Key:
[1] = Half life in insulin treated streptozotocin-induced diabetes mellitus Sprague-Dawley rat liver microsomes at 4 uM after 60 mins; type: ADME
Procedure, shortened: (§1)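 Liver microsomes (0.5 mg/mL protein) from control, STZ-diabetic or insulin-treated diabetic rats, 0.01 M phosphate buffer pH 7.4, 4 μM GLB (methanol <1%); 5 min preincubation at 37 °C, started with NADPH regenerating system. Stopped with 1 M HCl at 0, 5, 15, 30, 45, 60 min. GLB depletion measured by HPLC-fluorescence. AUC by linear trapezoid; Clapp = initial dose/AUC0-t; t1/2 = 0.693/terminal slope. Triplicate incubations; 4-5 rats.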

[2] = Terminal elimination half life in Sprague-Dawley rat model of streptozotocin-induced diabetes mellitus at 10 mg/kg, po by HPLC method; type: ADME, organism-based; set-up: dose 10 mg/kg, route oral; conditions: in vivo, read-out: beta t1/2 (converted)
Procedure, shortened: (§2)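 Rats given STZ 65 mg/kg i.p. in citrate buffer pH 4.5 (controls got buffer); diabetic if fasting glucose >11.1 mM at day 7; insulin group got protamine zinc insulin 5 U/kg s.c. twice daily for 4 weeks. On day 35, overnight-fasted rats dosed orally with 10 mg/kg in 0.5% CMC-Na; plasma by ethyl acetate extraction, HPLC fluorescence (ex 308/em 360 nm); non-compartmental analysis; n=6-7, mean ± S.D.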

[3] = Oral clearance in insulin treated Sprague-Dawley rat model of streptozotocin-induced diabetes mellitus at 10 mg/kg, po by HPLC method; type: ADME, organism-based; set-up: dose 10 mg/kg, route oral; conditions: in vivo; procedure, shortened: as §2
Jejunum [4] = experiment: Drug absorption in streptozotocin-induced diabetes mellitus Sprague-Dawley rat jejunum at 10 ug/ml after 120 mins of in situ single-pass perfusion relative to normal rat; type: ADME, tissue-based; conditions: in vivo, 2 h
Procedure, shortened: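 In situ single-pass jejunal perfusion in anaesthetized control and STZ-diabetic rats. The segment was preperfused with 0.9% saline at 0.2 mL/min, 37 °C, for 20 min, then perfused with K-H buffer containing GLB 10 μg/mL. Effluent was collected at 15-min intervals after a 30-min steady state. Cumulative absorption was calculated from GLB loss (HPLC); n=5.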

[5] = AUC (0 to 60 mins) in insulin treated streptozotocin-induced diabetes mellitus Sprague-Dawley rat liver microsomes at 4 uM after 60 mins; type: ADME; set-up: dose 4 uM, time < 1 hr; procedure, shortened: as §1
[6] = Mean residence time in normal Sprague-Dawley rat at 10 mg/kg, po by HPLC method; type: ADME, organism-based; set-up: dose 10 mg/kg, route oral; conditions: in vivo
Procedure, shortened: (§3)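 Sprague-Dawley rats: diabetes induced by STZ 65 mg/kg i.p. in citrate buffer pH 4.5 (fasting glucose >11.1 mM at day 7). Insulin group received protamine zinc insulin 5 U/kg s.c. twice daily for 4 weeks. On day 35, overnight-fasted rats got GLB 10 mg/kg orally in 0.5% CMC-Na. Plasma GLB measured by HPLC with fluorescence detection (ex 308/em 360 nm). Non-compartmental analysis; n=6-7.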

[7] = AUC (0 to infinity) in normal Sprague-Dawley rat at 10 mg/kg, po by HPLC method; type: ADME, organism-based; set-up: time infinity, dose 10 mg/kg, route oral; conditions: plasma; procedure, shortened: as §3
[8] = Drug excretion in normal Sprague-Dawley rat feces at 10 mg/kg, po by HPLC method; type: ADME, organism-based; set-up: dose 10 mg/kg, route oral; conditions: faeces, read-out: Drug excretion
Procedure, shortened: (§4)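 STZ-diabetic (65 mg/kg i.p.), insulin-treated or control rats were dosed with GLB 10 mg/kg orally on day 35 after overnight fast. Urine and feces were collected in metabolic cages at 6-h intervals to 36 h. For bile, the common bile duct was cannulated under pentobarbital and bile collected to 12 h. GLB measured by HPLC-fluorescence and expressed as % of dose.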

Liver microsome [9] = experiment: Drug metabolism in streptozotocin-induced diabetes mellitus Sprague-Dawley rat liver microsomes assessed as compound level at 4 uM after 60 mins (reference value: 2.0 +/- 0.13 ug/ml); type: ADME; conditions: 1 h
[10] = Cmax in normal Sprague-Dawley rat at 10 mg/kg, po by HPLC method; type: ADME, organism-based; set-up: dose 10 mg/kg, route oral; conditions: in vivo; procedure, shortened: as §3
Jejunum [11] = experiment: Drug absorption in normal Sprague-Dawley rat jejunum at 10 ug/ml in presence of 50 to 200 uM BCRP inhibitor novobiocin; type: ADME, tissue-based; conditions: in vivo
Procedure, shortened: (§5)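 Normal rats underwent in situ single-pass jejunal perfusion: saline preperfusion at 0.2 mL/min, 37 °C, for 20 min, then K-H buffer with GLB 10 μg/mL with or without novobiocin 50 or 200 μM. Effluent was collected every 15 min. Peff (cm/min) was calculated from GLB loss and the absorptive area of the segment; n=5.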

[12] = Tmax in Sprague-Dawley rat model of streptozotocin-induced diabetes mellitus at 10 mg/kg, po by HPLC method; type: ADME, organism-based; set-up: dose 10 mg/kg, route oral; conditions: in vivo; procedure, shortened: as §2
[13] = AUC (0 to infinity) in insulin treated Sprague-Dawley rat model of streptozotocin-induced diabetes mellitus at 10 mg/kg, po by HPLC method; type: ADME, organism-based; set-up: dose 10 mg/kg, route oral, time infinity; conditions: in vivo; procedure, shortened: as §3
[14] = Apparent oral volume of distribution in insulin treated Sprague-Dawley rat model of streptozotocin-induced diabetes mellitus at 10 mg/kg, po by HPLC method; type: ADME, organism-based; set-up: dose 10 mg/kg, route oral; conditions: in vivo; procedure, shortened: as §3
[15] = Drug excretion in bile of insulin treated Sprague-Dawley rat model of streptozotocin-induced diabetes mellitus at 10 mg/kg, po by HPLC method; type: ADME, organism-based; set-up: dose 10 mg/kg, route oral; conditions: read-out: Drug excretion; procedure, shortened: as §4
[16] = Oral clearance in Sprague-Dawley rat model of streptozotocin-induced diabetes mellitus at 10 mg/kg, po by HPLC method; type: ADME, organism-based; set-up: dose 10 mg/kg, route oral; conditions: in vivo; procedure, shortened: as §3
[17] = AUC (0 to t) in Sprague-Dawley rat model of streptozotocin-induced diabetes mellitus at 10 mg/kg, po by HPLC method; type: ADME, organism-based; set-up: dose 10 mg/kg, route oral; conditions: in vivo; procedure, shortened: as §3
[18] = AUC (0 to 60 mins) in normal Sprague-Dawley rat liver microsomes at 4 uM after 60 mins; type: ADME; set-up: time < 1 hr, dose 4 uM; procedure, shortened: as §1
[19] = Drug excretion in urine of Sprague-Dawley rat model of streptozotocin-induced diabetes mellitus at 10 mg/kg, po by HPLC method; type: ADME, organism-based; set-up: dose 10 mg/kg, route oral; conditions: read-out: Drug excretion; procedure, shortened: as §4
[20] = Cmax in Sprague-Dawley rat model of streptozotocin-induced diabetes mellitus at 10 mg/kg, po by HPLC method; type: ADME, organism-based; set-up: dose 10 mg/kg, route oral; conditions: in vivo; procedure, shortened: as §3
[21] = Cmax in insulin treated Sprague-Dawley rat model of streptozotocin-induced diabetes mellitus at 10 mg/kg, po by HPLC method; type: ADME, organism-based; set-up: dose 10 mg/kg, route oral; conditions: in vivo; procedure, shortened: as §3
Jejunum [22] = experiment: Drug absorption in normal Sprague-Dawley rat jejunum assessed as 200 uM BCRP inhibitor novobiocin-mediated increase in apparent effective permeability at 10 ug/ml measured at 45 mins of perfusion; type: ADME, tissue-based; set-up: scale not given: the % may be the effect or the level left; conditions: 0.75 h; procedure, shortened: as §5
[23] = Oral clearance in normal Sprague-Dawley rat at 10 mg/kg, po by HPLC method; type: ADME, organism-based; set-up: dose 10 mg/kg, route oral; conditions: in vivo; procedure, shortened: as §2
Liver microsome [24] = experiment: Drug metabolism in insulin treated streptozotocin-induced diabetes mellitus Sprague-Dawley rat liver microsomes assessed as compound level at 4 uM after 60 mins (reference value: 2.06 +/- 0.27 ug/ml); type: ADME; conditions: 1 h

Structure (SMILES): COc1ccc(Cl)cc1C(=O)NCCc1ccc(S(=O)(=O)NC(=O)NC2CCCCC2)cc1 [GLYBURIDE]
- half-life at 4 µM [1]: 0.211 h
- half-life [2]: 5.11 h
- CL/F [3]: 66.3 mL/min/kg
- Drug absorption (Jejunum [4]): 42%
- AUC(0-t) at 1 h, 4 µM [5]: 357 ng·h/mL
- MRT [6]: 7.23 h
- AUC(0-inf) [7]: 2610 ng·h/mL
- dose excreted [8]: 72%
- Drug uptake (Liver microsome [9]): 0.52 µg/mL
- Cmax [10]: 350 ng/mL
- Drug absorption (Jejunum [11]): Active
- Tmax [12]: 7.2 h
- AUC(0-inf) [13]: 3000 ng·h/mL
- Vd/F [14]: 36.8 L/kg
- dose excreted [15]: 0.018%
- CL/F [16]: 12 mL/min/kg
- AUC(0-t) [17]: 13300 ng·h/mL
- AUC(0-t) at 1 h, 4 µM [18]: 307 ng·h/mL
- dose excreted [19]: 0.023%
- Cmax [20]: 1250 ng/mL
- Cmax [21]: 250 ng/mL
- Activity (Jejunum [22]): 25%
- CL/F [23]: 65.5 mL/min/kg
- Drug uptake (Liver microsome [24]): 0.09 µg/mL
